Test results: article PMC10903085 (Neurotherapeutics, 2023)
“Also recorded” adds a separate entry of the source.

What was measured:
primary rat neurons = test: Modified MTT assay of Aβ toxicity in primary neurons; assay type: cell-based; conditions: compound 0.3, 3 or 15 μM, 90-min pretreatment, 2.5 μM Aβ, 24 h
[1] = Phase IIa clinical trial, tolerable dose; cited from earlier work
Tau-FynSH3 interaction [2] = target: T1, Tau-FynSH3 interaction (Homo sapiens, UniProt P10636); test: Tau-FynSH3 AlphaScreen; assay type: binding; conditions: left-hand phenyl ring removed
Sam68(PxxP)-FynSH3 = conditions: cited from earlier work
SFK = conditions: cited from earlier work
[3] = Oral administration, brain and plasma concentrations; assay type: in vivo, mouse; conditions: male CD1 mice, PO 5 mg/kg, 1 h, 2 h, 4 h post-treatment
Procedure, shortened: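 Male CD1 mice received test compound orally at 5 mg/kg, formulated at 1 mg/mL in 10 % NMP, 60 % PEG400 and 30 % saline. Brain and plasma levels were measured by HPLC-MS at 1, 2 and 4 h after dosing, and the brain/plasma ratio was taken from these.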

Tau-Fyn interaction = test: Endogenous Tau-Fyn PLA in primary neurons; assay type: cell-based, rat; conditions: 24 h
Procedure, shortened: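 Rat hippocampal neurons (E19 Sprague-Dawley embryos) grown on coated coverslips to DIV20, treated with test compound or vehicle, and fixed in PFA 24 h later. Cells were permeabilised in 0.25 % Triton X-100 and blocked in 5 % NGS. Tau (1:1000) and Fyn (1:250) antibodies were applied overnight at 4 °C, then Duolink PLA was run. Thresholded puncta were counted from 5–7 images per coverslip and normalised to vehicle slides; analysis was blinded.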

Tau = test: Western blot of Tau levels in primary neurons; assay type: cell-based, rat; conditions: 15 μM, 24 h
Procedure, shortened: (§1)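 Rat primary neurons at DIV13 were treated with 15 μM test compound or vehicle for 24 h. They were lysed in Tris/NaCl/EDTA buffer containing SDS, Triton and deoxycholate. 5 μg protein (Bradford) was run on 4–12 % bis-tris/MOPS gels and blotted to PVDF. Blots were probed overnight at 4 °C for Fyn (1:1000), then GAPDH (1:5000), stripped and reprobed for Tau (1:10,000). Infrared detection was used, with densitometry.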

Fyn [4] = test: Western blot of Fyn levels in primary neurons; assay type: cell-based, rat; conditions: 15 μM, 24 h
Procedure, shortened: as §1

97 kinases = test: Eurofins DiscoverX ScanEDGE kinase panel; assay type: binding; conditions: 3 μM; activity defined as <35 % of control
Fyn [5] = target: Fyn (Homo sapiens, UniProt P06241); test: Custom kinase panel for Fyn; assay type: binding; conditions: 3 μM; activity defined as <35 % of control
FynSH3 = FynSH3 (Homo sapiens, UniProt P06241); test: Isothermal titration calorimetry with FynSH3; assay type: binding; conditions: 25 °C
Procedure, shortened: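 Purified human FynSH3 from E. coli was dialysed at 4 °C into 20 mM Tris, 150 mM NaCl, pH 8.0, quantified by A280 and brought to 5 % DMSO. The cell held ~120 μM FynSH3 and the syringe 1 mM test compound. Sixteen 2.5 μL injections were made at 25 °C. Titrant-into-buffer heat was used as background, and data were fitted to a one-set-of-sites model.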

Tau-PxxP5/6 = Tau-PxxP5/6 (Homo sapiens, UniProt P10636); test: Isothermal titration calorimetry with Tau-PxxP5/6 peptide; assay type: binding; conditions: 25 °C
Procedure, shortened: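 Calorimetric titration at 25 °C in 5 % DMSO. About 120 μM Tau-PxxP5/6 peptide sat in the cell and 1 mM test compound in the syringe. Sixteen 2.5 μL injections were made. Mixing heat from titrant into buffer alone was used as background, and the normalised heat was fitted to a one-set-of-sites model.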

Tau-FynSH3 interaction [6] = target: T1, Tau-FynSH3 interaction; test: Tau-Flag PLA, Tau-FynSH3 in HEK-293 cells; assay type: cell-based; conditions: HEK293, read-out: Inhibition of Tau-FynSH3 interaction (PLA)
Procedure, shortened: (§2)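 HEK-293 cells on PDL/laminin coverslips in DMEM with 10 % FBS were co-transfected (Fugene) with 125 ng human 4R2N Tau-mKate2 and 500 ng GST-SH3-Flag plasmid for the relevant SH3 domain. After 24 h, test compound was added at 15 μM final, and cells were fixed 24 h later. PLA used Tau (1:1000) and Flag (1:1000) antibodies, with puncta quantified by thresholding.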

Tau-LckSH3 interaction = Tau-LckSH3 interaction (Homo sapiens, UniProt P10636); test: Tau-Flag PLA, Tau-LckSH3 in HEK-293 cells; assay type: cell-based; conditions: 15 μM
Procedure, shortened: as §2

Tau-BIN1SH3 interaction = Tau-BIN1SH3 interaction (Homo sapiens, UniProt P10636); test: Tau-Flag PLA, Tau-BIN1SH3 in HEK-293 cells; assay type: cell-based; conditions: 15 μM
Procedure, shortened: as §2

Tau-SrcSH3 interaction = Tau-SrcSH3 interaction (Homo sapiens, UniProt P10636); test: Tau-Flag PLA, Tau-SrcSH3 in HEK-293 cells; assay type: cell-based; conditions: 15 μM
Procedure, shortened: as §2

Tau-tubulin interaction = test: Tau-tubulin PLA in untransfected HEK-293 cells; assay type: cell-based, human; conditions: 15 μM, 24 h
Procedure, shortened: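 Untransfected HEK-293 cells were grown 48 h, then exposed to 15 μM test compound for 24 h and fixed. PLA for endogenous Tau–α-tubulin proximity used Tau (1:1000) and α-tubulin (1:2000) primary antibodies, with the permeabilisation, blocking, probe, ligation and amplification steps of the neuronal PLA.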

primary neurons = test: Multi-electrode array, Aβ-induced network hyperexcitability; assay type: cell-based, rat; conditions: 1 h pretreatment, 500 nM Aβ oligomers, 4 h
[7] = Metabolic stability in mouse liver microsomes; assay type: in vitro ADME

T1 sequence (P10636 1-441 isoform P10636-8): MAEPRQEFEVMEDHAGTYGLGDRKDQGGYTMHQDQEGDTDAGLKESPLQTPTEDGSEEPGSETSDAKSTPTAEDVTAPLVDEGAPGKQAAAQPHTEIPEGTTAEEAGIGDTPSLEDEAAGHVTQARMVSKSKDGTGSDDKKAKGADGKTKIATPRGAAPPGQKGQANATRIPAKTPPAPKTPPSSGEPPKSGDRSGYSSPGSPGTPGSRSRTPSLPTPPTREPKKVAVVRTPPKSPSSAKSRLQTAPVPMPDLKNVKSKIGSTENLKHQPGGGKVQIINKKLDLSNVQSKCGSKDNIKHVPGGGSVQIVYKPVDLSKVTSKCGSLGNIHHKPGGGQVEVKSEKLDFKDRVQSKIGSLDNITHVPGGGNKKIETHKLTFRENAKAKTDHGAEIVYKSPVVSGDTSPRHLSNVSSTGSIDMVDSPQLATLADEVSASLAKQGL
Chain of Tau-BIN1SH3 interaction (P10636 1-441 isoform P10636-8): as above
Chain of Tau-SrcSH3 interaction (P10636 1-441 isoform P10636-8): as above
Chain of Tau-LckSH3 interaction (P10636 1-441 isoform P10636-8): as above
Chain of FynSH3 (P06241 82-143 limits assumed): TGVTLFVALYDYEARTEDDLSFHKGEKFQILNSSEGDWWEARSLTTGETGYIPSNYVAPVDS
Chain of Fyn (Homo sapiens, UniProt P06241) (P06241 whole entry): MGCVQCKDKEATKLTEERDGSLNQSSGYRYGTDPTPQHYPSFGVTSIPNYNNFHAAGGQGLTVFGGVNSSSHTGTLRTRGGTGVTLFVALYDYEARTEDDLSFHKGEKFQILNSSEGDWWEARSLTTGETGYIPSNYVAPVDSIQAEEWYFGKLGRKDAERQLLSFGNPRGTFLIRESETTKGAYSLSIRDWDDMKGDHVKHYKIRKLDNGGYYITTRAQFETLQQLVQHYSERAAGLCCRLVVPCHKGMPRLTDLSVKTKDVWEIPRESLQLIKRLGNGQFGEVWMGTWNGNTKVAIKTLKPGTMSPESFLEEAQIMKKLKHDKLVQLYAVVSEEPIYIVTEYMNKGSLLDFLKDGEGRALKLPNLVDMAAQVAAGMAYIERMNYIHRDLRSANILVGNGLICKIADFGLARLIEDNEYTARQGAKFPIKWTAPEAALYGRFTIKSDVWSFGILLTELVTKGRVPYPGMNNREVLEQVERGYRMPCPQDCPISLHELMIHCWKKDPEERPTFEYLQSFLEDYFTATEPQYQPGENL

Compound: Cc1ccc2c(c1)SCC(=O)N2CC(=O)Nc1nnc(-c2ccccn2)[nH]1 [SRI-39488, 2-(7-methyl-3-oxo-2,3-dihydro-4H-benzo[b][1,4]thiazin-4-yl)-N-(5-(pyridin-2-yl)-4H-1,2,4-triazol-3-yl)acetamide]
- Amelioration of Aβ toxicity in modified MTT assay (primary rat neurons): inhibited Aβ toxicity

Compound: CN1CCN(CCOc2cc(OC3CCOCC3)c3c(Nc4c(Cl)ccc5c4OCO5)ncnc3c2)CC1 [saracatinib]
- Clinical benefit in AD [1]: no clinical benefit

Compound: O=C(CN1CCCCC1)Nc1nnc(-c2ccccn2)[nH]1 [SRI-43142, 2-(piperidin-1-yl)-N-(5-(pyridin-2-yl)-4H-1,2,4-triazol-3-yl)acetamide]
- Reduction of AlphaScreen activity relative to SRI-39669 (Tau-FynSH3 interaction [2]): 8–10 fold

Compound: UCS15A
- Inhibition of Sam68(PxxP)-FynSH3 interaction (Sam68(PxxP)-FynSH3): inhibited
- Inhibition of SFK kinase activity (SFK): does not inhibit SFK kinase activity

Compound: O=C(CN1CCOCC1)Nc1nnc(-c2ccccn2)[nH]1 [SRI-43143, 2-Morpholino-N-(5-(pyridin-2-yl)-4H-1,2,4-triazol-3-yl)acetamide]
- Reduction of AlphaScreen activity relative to SRI-39669 (Tau-FynSH3 interaction [2]): 8–10 fold

Compound: O=C(CN1CCOc2ccccc21)Nc1nnc(-c2ccccn2)[nH]1 [SRI-42667, 2-(2,3-Dihydro-4H-benzo[b][1,4]oxazin-4-yl)-N-(5-(pyridin-2-yl)-4H-1,2,4-triazol-3-yl)acetamide]
- Amelioration of Aβ toxicity in modified MTT assay (primary rat neurons): ameliorates Aβ toxicity; also recorded: inhibited Aβ toxicity
- Detection in plasma and brain after oral administration [3]: observed in both plasma and brain
- Reduction of endogenous Tau-Fyn PLA (Tau-Fyn interaction; 3 μM): reduces endogenous Tau-Fyn PLA
- Reduction of endogenous Tau-Fyn PLA (Tau-Fyn interaction; 15 μM): reduces endogenous Tau-Fyn PLA
- Tau levels (Tau): does not reduce
- Fyn levels (Fyn [4]): does not reduce
- Inhibition of any of the 97 kinases (97 kinases): did not inhibit
- Inhibition of Fyn kinase (Fyn [5]): did not inhibit
- Binding to FynSH3 by ITC (FynSH3): did not bind FynSH3
- Interaction with Tau-PxxP5/6 peptide by ITC (Tau-PxxP5/6): no interaction
- inhibition at 15 µM (Tau-FynSH3 interaction [6]): 37%
- Inhibition of Tau-LckSH3 interaction (PLA) (Tau-LckSH3 interaction): strongly inhibited
- Inhibition of Tau-BIN1 SH3 interaction (PLA) (Tau-BIN1SH3 interaction): moderately inhibited
- Inhibition of Tau-SrcSH3 interaction (PLA) (Tau-SrcSH3 interaction): did not significantly inhibit
- Inhibition of Tau-tubulin interaction (PLA) (Tau-tubulin interaction): does not inhibit Tau-tubulin interaction
- Prevention of Aβ-induced network hyperexcitability (MEA) (primary neurons; 3 μM): prevented Aβ-induced network hyperexcitability
- Prevention of Aβ-induced network hyperexcitability (MEA) (primary neurons; 15 μM): prevented Aβ-induced network hyperexcitability

Compound: O=C(CN1CCSc2ccccc21)Nc1nnc(-c2ccccn2)[nH]1 [SRI-39669, 2-(2,3-dihydro-4H-benzo[b][1,4]thiazin-4-yl)-N-(5-(pyridin-2-yl)-4H-1,2,4-triazol-3-yl)acetamide]
- Detection in plasma and brain after oral administration [3]: detected in both plasma and brain

Compound: O=C(CN1C(=O)CSc2cc(F)ccc21)Nc1nnc(-c2ccccn2)[nH]1 [SRI-39210, 2-(7-fluoro-3-oxo-2,3-dihydro-4H-benzo[b][1,4]thiazin-4-yl)-N-(5-(pyridin-2-yl)-4H-1,2,4-triazol-3-yl)acetamide]
- half-life [7]: 2.43 h
- Amelioration of Aβ toxicity in modified MTT assay (primary rat neurons): inhibited Aβ toxicity
- Detection in plasma and brain after oral administration [3]: able to detect SRI-39210 in plasma, it did not cross the BBB and was not present in brain

Compound: O=C(CN1CCCc2ccccc21)Nc1nnc(-c2ccccn2)[nH]1 [SRI-42654, 2-(3,4-Dihydroquinolin-1(2H)-yl)-N-(5-(pyridin-2-yl)-4H-1,2,4-triazol-3-yl)acetamide]
- Amelioration of Aβ toxicity in modified MTT assay (primary rat neurons): inhibited Aβ toxicity

Compound: O=C(CN1C(=O)CSc2cc(Cl)ccc21)Nc1nnc(-c2ccccn2)[nH]1 [SRI-39211, 2-(7-chloro-3-oxo-2,3-dihydro-4H-benzo[b][1,4]thiazin-4-yl)-N-(5-(pyridin-2-yl)-4H-1,2,4-triazol-3-yl)acetamide]
- Amelioration of Aβ toxicity in modified MTT assay (primary rat neurons): inhibited Aβ toxicity
